Test results as given in ChEMBL document CHEMBL1781992, “A novel monocarbonyl analogue of curcumin, (1E,4E)-1,5-bis(2,3-dimethoxyphenyl)penta-1,4-dien-3-one, induced cancer cell H460 apoptosis via activation of endoplasmic reticulum stress signaling pathway” (J Med Chem, 2011).
Active and inactive are the calls of the source. The rule behind the calls is not given here.

Legend:
NCI-H460 [1] = experiment: Induction of apoptosis in human NCI-H460 cells assessed as non-viable necrotic cells at 20 uM after 6 hrs by annexinV-propidium iodide staining based flow cytometric analysis relative to control; type: functional
Procedure, shortened: (§1)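 H460 cells plated for 6 h, then treated with 5, 10 or 20 μM. Cells washed, trypsin-EDTA detached and resuspended in PBS, then stained with annexin V and propidium iodide plus RNase and 0.1% Triton X-100 for 30 min at 37 °C before flow cytometry. Figure legend gives 6 h incubation.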

NCI-H460 [2] = experiment: Antitumor activity against human NCI-H460 cells xenografted in nude Balb/cA mouse assessed as decrease in tumor volume at 50 mg/kg, ip qd for 20 days measured on day 22 relative to control; type: functional; parameters: scale not given: the % may be the effect or the level left; details: route intraperitoneal
Procedure, shortened: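 BALB/cA nu/nu female athymic mice bearing sc right-flank xenografts (3 × 10^6 H460 cells in PBS); once-daily ip dosing began on day 10, when tumors reached 100–300 mm3. Water-soluble liposome preparation in PBS at 10 or 50 mg/kg; controls received liposome vehicle in PBS. Volume = lw²/2; T/C read on day 22. Seven mice per group, mean ± SD; Student's t test.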

NCI-H460 [3] = experiment: Induction of apoptosis in human NCI-H460 cells at 5 to 30 uM after 24 hrs by flow cytometric analysis; type: functional, cell-based
Mus musculus [4] = experiment: Toxicity in ICR mouse assessed as body weight change at 400 to 800 mg/kg; type: organism-based; parameters: dose 400-800 mg/kg; details: in vivo
Mus musculus [5] = experiment: Toxicity in ICR mouse assessed as organ weight change at 400 to 800 mg/kg; type: organism-based; parameters: dose 400-800 mg/kg; details: in vivo
[6] = molecular target: Transcription factor Jun (Homo sapiens) (UniProt P05412); experiment: Induction of c-Jun phosphorylation in human NCI-H460 cells at 20 uM by Western blot analysis; type: cell-based; details: TDE = time-dependent effect
Chain of Transcription factor Jun (Homo sapiens) (P05412 whole entry): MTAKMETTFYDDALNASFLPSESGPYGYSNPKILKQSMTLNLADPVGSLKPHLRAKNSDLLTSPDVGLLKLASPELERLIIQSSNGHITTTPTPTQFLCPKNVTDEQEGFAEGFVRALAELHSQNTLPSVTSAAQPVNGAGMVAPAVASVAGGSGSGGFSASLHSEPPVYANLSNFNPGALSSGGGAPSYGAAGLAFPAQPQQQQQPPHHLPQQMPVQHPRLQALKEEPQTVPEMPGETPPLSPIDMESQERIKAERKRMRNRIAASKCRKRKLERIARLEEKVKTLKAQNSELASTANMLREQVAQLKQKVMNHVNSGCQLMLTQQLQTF
Procedure, shortened: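 H460 cells in RPMI 1640 with 5% FBS, treated at 20 μM for 12 h. Lysates in Tris-HCl pH 7.4, NP40, SDS buffer with protease/phosphatase inhibitors. p-c-Jun examined by Western blot with HRP secondary and chemiluminescence, actin as equal-loading control.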

NCI-H460 [7] = experiment: Cytotoxicity against human NCI-H460 cells after 72 hrs by MTT assay; type: functional, cell-based; details: NCI-H460, 72 h
Procedure, shortened: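 H460 cells grown in RPMI 1640 with 5% FBS at 37 °C, 10% CO2, treated 24 h after seeding. Compounds in DMSO diluted into medium at final 100, 33.3, 11.1 and 3.7 μg/mL for 72 h. MTT (5 mg/mL in 0.9% NaCl) added for 3 h, formazan dissolved in DMSO and read at 570 nm; IC50 derived.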

NCI-H460 [8] = experiment: Induction of CHOP expression in human NCI-H460 cells at 15 to 20 uM after 24 hrs by Western blot analysis; type: functional, cell-based
Procedure, shortened: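 H460 cells treated for 24 h at the indicated concentrations; whole-cell lysates probed for CHOP by Western blot, with actin as loading control.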

NCI-H460 [9] = experiment: Induction of GRP78 mRNA expression in human NCI-H460 cells after 3 hrs by real time quantitative PCR analysis; type: functional, cell-based
Procedure, shortened: (§2)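 H460 cells treated across a concentration range for 3 h. GRP78 mRNA quantified by RT-qPCR, normalized to β-actin and expressed as percent of vehicle.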

NCI-H460 [10] = experiment: Induction of GRP78 mRNA expression in human NCI-H460 cells at 5 to 20 uM after 3 hrs by real time quantitative PCR analysis; type: functional, cell-based; procedure, shortened: as §2
NCI-H460 [11] = experiment: Induction of XBP-1 protein expression level in human NCI-H460 cells after 6 hrs by Western blot analysis; type: functional, cell-based
Procedure, shortened: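 H460 cells exposed to 20 μM for varying times, or to a range of concentrations for 6 h. ATF-4 and XBP-1 protein measured by Western blot with actin as loading control.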

NCI-H460 [12] = experiment: Induction of CHOP mRNA expression in human NCI-H460 cells after 6 hrs by real time quantitative PCR analysis; type: functional, cell-based
Procedure, shortened: (§3)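 H460 cells exposed to a concentration range for 6 or 12 h. CHOP mRNA measured by RT-PCR/qPCR and normalized to β-actin.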

NCI-H460 [13] = experiment: Induction of CHOP mRNA expression in human NCI-H460 cells after 12 hrs by real time quantitative PCR analysis; type: functional, cell-based; procedure, shortened: as §3
NCI-H460 [14] = experiment: Induction of CHOP protein expression in human NCI-H460 cells at 20 uM after 6 to 24 hrs by Western blot analysis; type: functional, cell-based
Procedure, shortened: (§4)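 H460 cells treated for 6–24 h, or across a range of concentrations. CHOP protein measured by Western blot, densitometry expressed as percent of control; Student's t test.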

NCI-H460 [15] = experiment: Induction of CHOP protein expression in human NCI-H460 cells at 20 uM after 12 hrs by Western blot analysis; type: functional, cell-based; procedure, shortened: as §4
NCI-H460 [16] = experiment: Induction of CHOP protein expression in human NCI-H460 cells after 6 to 24 hrs by Western blot analysis; type: functional, cell-based; procedure, shortened: as §4
NCI-H460 [17] = experiment: Increase in p53 expression in human NCI-H460 cells after 1 to 12 hrs by Western blot analysis; type: functional, cell-based
Procedure, shortened: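 H460 cells exposed to 20 μM for varying times, or to a range of concentrations for 12 h. Lysates made in Tris-HCl pH 7.4/NaCl/NP40/SDS buffer with protease and phosphatase inhibitors, then probed for p53 by Western blot with chemiluminescent detection; bands quantified by densitometry.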

NCI-H460 [18] = experiment: Induction of apoptosis in human NCI-H460 cells assessed as activation of caspase 3 activity at 20 uM after 24 hrs by Western blot analysis; type: functional, cell-based
NCI-H460 [19] = experiment: Induction of apoptosis in human NCI-H460 cells assessed as activation of caspase 9 activation at 20 uM after 24 hrs by Western blot analysis; type: functional, cell-based
NCI-H460 [20] = experiment: Induction of apoptosis in human NCI-H460 cells assessed as viable cells at 5 uM after 6 hrs by annexinV-propidium iodide staining based flow cytometric analysis relative to control; type: functional; details: NCI-H460, 6 h, read-out: Activity; procedure, shortened: as §1
NCI-H460 [21] = experiment: Induction of apoptosis in human NCI-H460 cells assessed as viable cells at 10 uM after 6 hrs by annexinV-propidium iodide staining based flow cytometric analysis relative to control; type: functional; details: NCI-H460, 6 h, read-out: Activity; procedure, shortened: as §1
NCI-H460 [22] = experiment: Induction of apoptosis in human NCI-H460 cells assessed as early apoptotic cells at 10 uM after 6 hrs by annexinV-propidium iodide staining based flow cytometric analysis relative to control; type: functional; procedure, shortened: as §1
NCI-H460 [23] = experiment: Induction of apoptosis in human NCI-H460 cells assessed as non-viable necrotic cells at 10 uM after 6 hrs by annexinV-propidium iodide staining based flow cytometric analysis relative to control; type: functional; procedure, shortened: as §1
NCI-H460 [24] = experiment: Induction of apoptosis in human NCI-H460 cells assessed as viable cells at 20 uM after 6 hrs by annexinV-propidium iodide staining based flow cytometric analysis relative to control; type: functional; details: NCI-H460, 6 h, read-out: Activity; procedure, shortened: as §1
NCI-H460 [25] = experiment: Decrease in CHOP protein expression in human NCI-H460 cells transfected with lentivirus carrying CHOP siRNA at 10 uM after 6 hrs by Western blot analysis

COc1cccc(/C=C/C(=O)/C=C/c2cccc(OC)c2OC)c1OC
Activity (NCI-H460 [1]): 1.48% | Activity (NCI-H460 [2]): 46.5% | Activity (NCI-H460 [3]): Active | Activity (Mus musculus [4]): Non-toxic | Activity (Mus musculus [5]): Non-toxic | Activity [6]: tde | IC50 (NCI-H460 [7]): 6.74 µM | Activity (NCI-H460 [8]): Active | Activity (NCI-H460 [9]): Dose-dependent effect | Activity (NCI-H460 [10]): Active | Activity (NCI-H460 [11]): Dose-dependent effect | Activity (NCI-H460 [12]): Dose-dependent effect | Activity (NCI-H460 [13]): Dose-dependent effect | Activity (NCI-H460 [14]): Active | Activity (NCI-H460 [15]): Active | Activity (NCI-H460 [16]): Dose-dependent effect | Activity (NCI-H460 [17]): Dose-dependent effect | Activity (NCI-H460 [18]): Active | Activity (NCI-H460 [19]): Active | viability at 5 µM (NCI-H460 [20]): 89.4% | viability at 10 µM (NCI-H460 [21]): 72.5% | Activity (NCI-H460 [22]): 22.74% | Activity (NCI-H460 [23]): 1.49% | viability at 20 µM (NCI-H460 [24]): 57.3% | Activity (NCI-H460 [25]): inactive
